Experimental data: ChEMBL document CHEMBL4382201 (J Med Chem, 2018)
Converted amounts (≈) assume the structure as drawn. The source made the active and inactive calls. The rule behind the calls is not given here.

How the values were obtained:
[1] = tested on: CCRF-CEM; experiment: Growth inhibition of human CCRF-CEM cells after 48 hrs by SRB assay; type: functional
Summary of the method: (§1)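 NCI-60 five-dose screen at 100 µM, 10 µM, 1 µM, 100 nM and 10 nM. Incubation 48 h at 37 °C, 5% CO2, 100% humidity. Growth was expressed relative to the no-drug control and to the time-zero cell number, and GI50 was derived from these values.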

[2] = Chemical stability of the compound in 100 mM pH 6 PBS buffer assessed as compound remaining at 10 mM at room temperature after 2 days; type: physicochemical; conditions: read-out: Stability
Summary of the method: (§2)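 Compound at 10 mM in 100 mM PBS (pH 6.0 or 7.4, prepared in D2O), diluted 9:1 with DMSO-d6. Kept at room temperature for 3-10 days. The fraction of intact compound was followed by NMR.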

[3] = Chemical stability of the compound in 100 mM pH 6 PBS buffer assessed as compound remaining at 10 mM at room temperature after 4 days; type: physicochemical; conditions: read-out: Stability; summary of the method: as §2
[4] = Chemical stability of the compound in 90% DMSO/PBS buffer assessed as compound remaining at pH 6 in presence of GSH; type: physicochemical
Summary of the method: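 Compound and GSH at a 1:2 ratio in DMSO-d6/PBS 9:1, pH 6.0, at room temperature. Compound-only and GSH-only samples served as controls. Intact compound was monitored by NMR.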

[5] = Solubility of the compound in 50% DMSO/PBS buffer at 10 mM pH 6 after 3 to 10 days by NMR analysis; type: physicochemical; conditions: pH 6, 10000 µM
[6] = Chemical stability of the compound in 50% DMSO/PBS buffer assessed as compound remaining at pH 6 in presence of GSH after 48 hrs; type: physicochemical; conditions: 50% DMSO/PBS buffer with GSH, read-out: Stability
Summary of the method: (§3)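 Compound with GSH in DMSO-d6/PBS buffer 1:1, pH 6. Intact compound was followed by NMR over 24-48 h.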

[7] = Chemical stability of the compound in 50% DMSO/PBS buffer assessed as compound remaining at pH 6 in presence of GSH after 24 hrs; type: physicochemical; conditions: 50% DMSO/PBS buffer with GSH, read-out: Stability; summary of the method: as §3
[8] = tested on: dsDNA; experiment: Induction of DNA-interstanded-cross-link formation in [32P]-labeled 49-mer duplex DNA (unknown origin) at 1 mM in absence of H2O2 after 16 hrs by PAGE relative to control; type: functional
Summary of the method: (§4)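 A 32P-labelled 49-mer, annealed with 1.5 equiv complement (65 °C for 3 min in 10 mM potassium phosphate pH 7, 100 mM NaCl, then slow cooling), was used at 1.0 µM before final dilution. Duplex was mixed with compound (final 1 mM), NaCl and potassium phosphate pH 8, with or without H2O2. Incubation 16 h at room temperature, formamide quench, then 20% denaturing PAGE.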

[9] = tested on: dsDNA; experiment: Induction of DNA-interstanded-cross-link formation in [32P]-labeled 49-mer duplex DNA (unknown origin) at 1 mM in presence of H2O2 after 16 hrs by PAGE relative to control; type: functional; summary of the method: as §4
[10] = tested on: K562; experiment: Growth inhibition of human K562 cells after 48 hrs by SRB assay; type: functional; conditions: K562, 48 h; summary of the method: as §1
[11] = tested on: MOLT-4; experiment: Growth inhibition of human MOLT4 cells after 48 hrs by SRB assay; type: functional; conditions: MOLT-4, 48 h; summary of the method: as §1
[12] = tested on: RPMI-8226; experiment: Growth inhibition of human RPMI8226 cells after 48 hrs by SRB assay; type: functional; conditions: RPMI-8226, 48 h; summary of the method: as §1
[13] = tested on: SR; experiment: Growth inhibition of human SR cells after 48 hrs by SRB assay; type: functional; summary of the method: as §1
[14] = tested on: HOP-92; experiment: Growth inhibition of human HOP92 cells after 48 hrs by SRB assay; type: functional; conditions: HOP-92, 48 h; summary of the method: as §1
[15] = tested on: HT-29; experiment: Growth inhibition of human HT-29 cells after 48 hrs by SRB assay; type: functional; conditions: HT-29, 48 h; summary of the method: as §1
[16] = tested on: SNB-75; experiment: Growth inhibition of human SNB75 cells after 48 hrs by SRB assay; type: functional; conditions: SNB-75, 48 h; summary of the method: as §1
[17] = tested on: Malme-3M; experiment: Growth inhibition of human MALME-3M cells after 48 hrs by SRB assay; type: functional; summary of the method: as §1
[18] = tested on: IGROV-1; experiment: Growth inhibition of human IGROV1 cells after 48 hrs by SRB assay; type: functional; conditions: IGROV-1, 48 h; summary of the method: as §1
[19] = tested on: SK-OV-3; experiment: Growth inhibition of human SKOV3 cells after 48 hrs by SRB assay; type: functional; conditions: SK-OV-3, 48 h; summary of the method: as §1
[20] = tested on: MDA-MB-468; experiment: Growth inhibition of human MDA-MB-468 cells after 48 hrs by SRB assay; type: functional; conditions: MDA-MB-468, 48 h; summary of the method: as §1
[21] = tested on: MCF7; experiment: Growth inhibition of human MCF7 cells after 48 hrs by SRB assay; type: functional; conditions: MCF7, 48 h; summary of the method: as §1
[22] = Solubility of the compound in PBS buffer at 10 mM at pH 7.4 by UV-based analysis; type: physicochemical
Summary of the method: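 Compound (10 mM DMSO stock) was diluted into pH 7.4 buffer (ethanolamine/KH2PO4/potassium acetate/KCl) to a final 5% DMSO. After sonication and 18 h agitation the mixture was filtered and scanned by UV at 230-800 nm. Solubility was calculated from calibration plots made in 20% acetonitrile buffer, in quadruplicate, with solubility standards on each plate.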

[23] = Cytotoxicity against human CLL cells assessed as reduction in cell viability after 24 hrs; type: functional, cell-based
Summary of the method: (§5)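 Patient CLL lymphocytes isolated on Ficoll-Hypaque and held in RPMI 1640 with 10% autologous plasma at 1×10^7 cells/mL, fresh cells only. Cells were exposed to a concentration series for 24 h alongside time-matched untreated controls. Apoptosis was measured by annexin V-FITC/PI flow cytometry, at least 10,000 events per sample; each patient was analysed separately.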

[24] = tested on: Lymphocyte; experiment: Induction of apoptosis in human CLL-derived lymphocytes up to 30000 nM after 24 hrs by Annexin V-FITC/propidium iodide-staining based flow cytometry; type: functional, cell-based; summary of the method: as §5
[25] = tested on: Lymphocyte; experiment: Induction of apoptosis in human lymphocytes at 10 uM after 24 hrs by Annexin V-FITC/propidium iodide-staining based flow cytometry; type: cell-based
Summary of the method: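 Normal PBMCs from 3 donors were isolated on Ficoll and treated at 10 µM. Apoptosis was measured by annexin V-FITC/PI flow cytometry against time-matched untreated controls.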

[26] = tested on: DNA; experiment: Induction of DNA cross-linking activity in human CLL-derived lymphocytes assessed as increase in gammaH2AX formation at 10 uM after 24 hrs by flow cytometry; type: functional, cell-based
Summary of the method: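 Primary CLL lymphocytes from 3 patients were treated for 24 h at 10 µM or 1 µM, depending on compound. H2AX phosphorylation (% γH2AX) was measured by flow cytometry.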

[27] = Toxicity in CD1 mouse at 1.5 mg/kg/day, ip for 5 days per week measured after 3 months; type: organism-based; conditions: in vivo, 120 h
Summary of the method: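 Mice were dosed i.p. at 1.5 mg/kg per day, 5 days per week, over three months and observed for toxicity.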

[28] = tested on: MDA-MB-468; experiment: Antitumor activity against human MDA-MB-468 cells xenografted in nude CD1 mouse assessed as tumor size of initial size at 1.5 mg/kg/day, ip measured after 7 weeks (reference value: 278 to 657%); type: functional
Summary of the method: (§6)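 Female athymic nude mice (35 days, 20-22 g) received 2 million MDA-MB-468 cells s.c. in the flank, suspended in 1:1 matrigel/DMEM. Mice with palpable tumours were given 1.5 mg/kg i.p. or vehicle, 11 mice per group. Tumour size was measured by caliper every 7 days and body weight was recorded regularly.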

[29] = Toxicity in CD1 mouse xenografted with human MDA-MB-468 cells assessed as body weight change at 1.5 mg/kg/day, ip measured after 7 weeks; type: organism-based; conditions: in vivo, 1176 h; summary of the method: as §6
[30] = Chemical stability of the compound in 100 mM pH 7.4 PBS buffer assessed as compound remaining at 10 mM at room temperature after 2 days; type: physicochemical; conditions: read-out: Stability; summary of the method: as §2
[31] = Chemical stability of the compound in 100 mM pH 7 PBS buffer assessed as compound remaining at 10 mM at room temperature after 4 days; type: physicochemical; conditions: read-out: Stability; summary of the method: as §2
[32] = Drug metabolism in DMSO-d6/PBS buffer assessed as (S)-3-((2-amino-3-methoxy-3-oxopropylthio)methyl)-4-((2-chloroethyl)(2-hydroxyethyl)amino)phenylboronic acid formation after 10 days in presence of GSH by IT-TOF mass analysis
[33] = Drug metabolism in DMSO-d6/PBS buffer assessed as 1-(2-chloroethyl)-5-(methoxycarbonyl)-1,2,3,4,5,7-hexahydrobenzo[g][1,3,6]thiadiazonin-9-ylboronic acid formation after 10 days in presence of GSH by IT-TOF mass analysis
[34] = Drug metabolism in DMSO-d6/PBS buffer assessed as 1-(2-hydroxyethyl)-5-(methoxycarbonyl)-1,2,3,4,5,7-hexahydrobenzo[g][1,3,6]thiadiazonin-9-ylboronic acid formation after 10 days in presence of GSH by IT-TOF mass analysis
[35] = tested on: MDA-MB-468; experiment: Growth inhibition of human MDA-MB-468 cells after 48 hrs by […]; type: functional, cell-based; conditions: MDA-MB-468, 48 h

COC(=O)[C@H](N)CSCc1cc(B(O)O)ccc1N(CCCl)CCCl
GI50 [1]: 540 nM
remaining at 48 h, 10000 µM [2]: 92%
remaining at 96 h, 10000 µM [3]: 85%
Stability [4]: Stable
solubility [5]: Insoluble
remaining at 48 h [6]: 70%
remaining at 24 h [7]: 90%
Activity [8]: 1.5 to 15%
Activity [9]: < 65%
GI50 [10]: 3250 nM
GI50 [11]: 600 nM
GI50 [12]: 2620 nM
GI50 [13]: 280 nM
GI50 [14]: 560 nM
GI50 [15]: 4030 nM
GI50 [16]: 850 nM
GI50 [17]: 2390 nM
GI50 [18]: 3320 nM
GI50 [19]: 1460 nM
GI50 [20]: 1490 nM
GI50 [21]: 720 nM
solubility [22]: 231 µM (≈ 94.5 µg/mL)
IC50 [23]: 3 to 778 nM
Activity [24]: Active
Activity [25]: Non-Toxic
Activity [26]: Active
Activity [27]: Non-Toxic
Activity [28]: 58 - 178%
Activity [29]: Non-Toxic
remaining at 48 h, 10000 µM [30]: 92%
remaining at 96 h, 10000 µM [31]: 85%
Drug metabolism [32]: Metabolite detected
Drug metabolism [33]: Metabolite detected
Drug metabolism [34]: Metabolite detected
IC50 [35]: 3400 nM
